Data on one compound can be found in article PMC5088049 (Pharmacogenetics and genomics, 2016).

Changes are numbered by the printed parent chain.

Holding throughout (assay type): in vitro ADME
In data set [1] the target is AKR1C3 Pro180Ser (Homo sapiens, UniProt P42330, P180S). The experiment in a line: Kinetics of EXE reduction to 17β-DHE, recombinant AKR1C3 Pro180Ser.
The target in data set [2] is AKR1C3 Arg258Cys (Homo sapiens, UniProt P42330, R258C). The experiment in a line: Kinetics of EXE reduction to 17β-DHE, recombinant AKR1C3 Arg258Cys.
Data set [3] concerns the target T1, AKR1C4 Gly135Glu (Homo sapiens, UniProt P17516, G135E).
T1 sequence (P17516 1-323 G135E): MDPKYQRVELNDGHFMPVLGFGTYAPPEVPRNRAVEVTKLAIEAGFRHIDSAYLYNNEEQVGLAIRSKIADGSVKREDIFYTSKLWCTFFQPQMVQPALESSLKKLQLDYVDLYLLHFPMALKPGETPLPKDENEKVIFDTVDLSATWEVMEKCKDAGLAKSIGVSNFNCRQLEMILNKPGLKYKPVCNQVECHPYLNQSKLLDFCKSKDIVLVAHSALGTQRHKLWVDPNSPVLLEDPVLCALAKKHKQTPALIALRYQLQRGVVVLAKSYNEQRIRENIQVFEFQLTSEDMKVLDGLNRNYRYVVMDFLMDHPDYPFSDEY
The experiment in a line: Kinetics of EXE reduction to 17β-DHE, recombinant AKR1C4 Gly135Glu. As to conditions: for VMAX: normalized to enzyme purity.

The target of data set [4] is T2, AKR1C4 Ser145Cys (Homo sapiens, UniProt P17516, S145C).
T2 sequence (P17516 1-323 S145C): T1 sequence (P17516 1-323 G135E) with E135G, S145C
The experiment in a line: Kinetics of EXE reduction to 17β-DHE, recombinant AKR1C4 Ser145Cys.

The target in data set [5] is T3, AKR1C4 (Homo sapiens, UniProt P17516).
T3 sequence (P17516 1-323): T1 sequence (P17516 1-323 G135E) with E135G
The experiment in a line: Metabolite identification, overnight incubation with recombinant AKR1C4. The settings on record: 200 µM EXE, 18-h incubation, 1.5 µg recombinant AKR1C4. The procedure, abridged:
(§1)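 Wildtype enzyme was His-tagged, expressed in E. coli BL21 (IPTG induction), Ni-NTA purified and dialysed against PBS. It was stopped with ice-cold acetonitrile and centrifuged. UPLC/ESI+ full scan (m/z 100–450) was followed by targeted MS/MS transitions. Retention times were matched to synthetic 17α/17β-dihydro standards.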

Data set [6] deals with AKR1C1 (Homo sapiens, UniProt Q04828). The data set is described as follows: Metabolite identification, overnight incubation with recombinant AKR1C1. The settings on record: 200 µM EXE, 18-h incubation, 1.5 µg recombinant AKR1C1. The procedure, abridged:
as §1

Data set [7] addresses AKR1C3 (Homo sapiens, UniProt P42330). The data set is described as follows: Metabolite identification, overnight incubation with recombinant AKR1C3. As to conditions: 200 µM EXE, 18-h incubation, 1.5 µg recombinant AKR1C3. The procedure, abridged:
as §1

Usually Km stands for the substrate concentration at which the rate is half of its maximum.

AKR1C3 Pro180Ser, sequence (P42330 whole entry P180S): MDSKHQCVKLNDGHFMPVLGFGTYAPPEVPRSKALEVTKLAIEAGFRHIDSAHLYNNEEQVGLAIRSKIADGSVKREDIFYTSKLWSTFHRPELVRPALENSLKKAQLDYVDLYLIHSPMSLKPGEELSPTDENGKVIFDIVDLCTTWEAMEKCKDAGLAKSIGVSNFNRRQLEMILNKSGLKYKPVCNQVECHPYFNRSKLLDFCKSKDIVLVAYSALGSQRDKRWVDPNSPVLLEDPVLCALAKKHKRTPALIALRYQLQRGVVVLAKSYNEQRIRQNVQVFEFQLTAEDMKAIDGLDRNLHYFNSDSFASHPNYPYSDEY
AKR1C3 Arg258Cys, sequence (P42330 whole entry R258C): as the sequence (P42330 whole entry P180S) above, with S180P, R258C counted along it
AKR1C1, sequence (Q04828 whole entry): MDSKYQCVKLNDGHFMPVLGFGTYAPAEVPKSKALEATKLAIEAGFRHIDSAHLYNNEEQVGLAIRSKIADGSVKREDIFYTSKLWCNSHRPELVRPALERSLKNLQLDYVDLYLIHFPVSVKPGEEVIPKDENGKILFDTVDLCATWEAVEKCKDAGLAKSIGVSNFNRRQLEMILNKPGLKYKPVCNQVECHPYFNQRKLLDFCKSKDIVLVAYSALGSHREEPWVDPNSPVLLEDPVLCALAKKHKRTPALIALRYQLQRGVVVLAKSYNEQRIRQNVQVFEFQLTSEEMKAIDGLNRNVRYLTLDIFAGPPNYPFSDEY
AKR1C3, sequence (P42330 whole entry): as the sequence (P42330 whole entry P180S) above, with S180P counted along it

In the case of `C=C1C[C@@H]2[C@H](CC[C@]3(C)C(=O)CC[C@@H]23)[C@@]2(C)C=CC(=O)C=C12` [exemestane, 6-methylenandrosa-1,4-diene-3-17-dione], the Km in data set [1] (AKR1C3 Pro180Ser (rs34186955), 17β-DHE formation) amounted to 11.2 ± 3.1 µM; in data set [2] (AKR1C3 Arg258Cys (rs62621365), 17β-DHE formation) it was 75.8 ± 19.9 µM; in data set [3] (AKR1C4 Gly135Glu (rs11253043), 17β-DHE formation), 311 ± 75.7 µM; in data set [4] (AKR1C4 Ser145Cys (rs3829125), 17β-DHE formation), 9.6 ± 2.4 µM. For the same compound, the CLINT in data set [1] (AKR1C3 Pro180Ser, VMAX/KM) amounted to 0.32 nL/min/mg; in data set [2] (AKR1C3 Arg258Cys, VMAX/KM) it was 0.03 nL/min/mg; in data set [3] (AKR1C4 Gly135Glu, VMAX/KM) it was 0.06 nL/min/mg; in data set [4] (AKR1C4 Ser145Cys, VMAX/KM), 0.61 nL/min/mg. Besides, the VMAX in data set [1] (AKR1C3 Pro180Ser, normalized to enzyme purity) is 3.6 ± 0.6 picomoles·min^−1·mg^−1; in data set [2] (AKR1C3 Arg258Cys, normalized to enzyme purity), 2.3 ± 0.1 picomoles·min^−1·mg^−1; in data set [3] (AKR1C4 Gly135Glu), 19.1 ± 4.2 picomoles·min^−1·mg^−1; in data set [3] (AKR1C4 Gly135Glu, listed as EXE), 19.1 ± 4.2 picomoles·min^−1·mg^−1; in data set [4] (AKR1C4 Ser145Cys, normalized to enzyme purity), 5.9 ± 1.1 picomoles·min^−1·mg^−1. Moreover, the “affinity for EXE of AKR1C3 Arg258Cys relative to wildtype” value in data set [2] (lower affinity (KM) than wildtype AKR1C3) is “roughly 6 fold”. For the same compound, the “VMAX of AKR1C4 Gly135Glu relative to wildtype” value in data set [3] (faster than wildtype AKR1C4) was found to be 8 fold. Besides, the metabolites formed entry is “both stereoisomers of DHE” in data set [5], “only 17β-DHE formation” in data set [6] and “only 17β-DHE formation” in data set [7].
